Hits are enriched below; roughly 2.5% of the tested compounds scored in any of these assays.
PAD4 inh: blocks human protein arginine deiminase 4. AID 485272. Q9UM07. actives 0.41% (n = 330,000). inhibition, % at 6.36 µM. recombinant PAD4, RCA probe fluorescence polarization;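 active = percent inhibition above a cutoff equal to the mean of all tested compounds plus 3 SD, cut at about 15% in these data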;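 also: 0% = PAD4 with RCA probe and DMSO and 100% = probe without PAD4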
GSTO1 inh: GSTO1 inhibition, counter-screen for RBBP9 inhibitors; P78417; recombinant GSTO1, activity-based probe fluorescence polarization; inhibition, % at 5.96 µM; actives 1.1% (n = 300,000);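 active = inhibition above the campaign mean inhibition plus 3 SD, cut at about 35% in these data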;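 also: 0% = GSTO1-1 with DMSO and 100% = wells lacking GSTO1-1 enzyme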
Target sequence (P78417 whole entry, looked up): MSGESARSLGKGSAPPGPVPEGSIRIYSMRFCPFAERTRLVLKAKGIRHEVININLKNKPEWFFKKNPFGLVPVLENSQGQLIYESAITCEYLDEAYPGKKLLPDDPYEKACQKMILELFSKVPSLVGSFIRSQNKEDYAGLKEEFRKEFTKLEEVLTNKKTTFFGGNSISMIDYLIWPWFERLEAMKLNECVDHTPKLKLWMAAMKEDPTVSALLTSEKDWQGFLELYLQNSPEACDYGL
PRMT1 FP inh: blocks human protein arginine methyltransferase 1; Q99873; recombinant PRMT1, activity-based probe fluorescence polarization; inhibition, % at 2.79 µM; actives 1.3% (n = 370,000);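 active = inhibition above about 21% made by adding two undisclosed values, limit read from the data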
E coli Lon inh: inhibitors of E. coli Lon protease | purified E. coli Lon protease, fluorescence polarization | actives 0.42% (n = 360,000) | P0A9M0 | inhibition, % at 7.94 µM; in the data active = inhibition above about 13%, passing the limit was not always enough;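 also: 0% = enzyme with probe and DMSO and 100% = no enzyme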
TDP2 absorb: TDP2 (human) inhibition, absorbance primary screen; O95551; recombinant TDP2, T5PNP hydrolysis, p-nitrophenol absorbance 415 nm; inhibition, % at 12.8 µM; actives 0.34% (n = 370,000); AID 720702;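 active = inhibition above the mean of all tested compounds plus 3 SD, set per campaign, cut at about 25% in these data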;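 also: 0% = DMSO with enzyme and 100% = buffer with substrate but no TDP2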
Target sequence (O95551 whole entry, looked up): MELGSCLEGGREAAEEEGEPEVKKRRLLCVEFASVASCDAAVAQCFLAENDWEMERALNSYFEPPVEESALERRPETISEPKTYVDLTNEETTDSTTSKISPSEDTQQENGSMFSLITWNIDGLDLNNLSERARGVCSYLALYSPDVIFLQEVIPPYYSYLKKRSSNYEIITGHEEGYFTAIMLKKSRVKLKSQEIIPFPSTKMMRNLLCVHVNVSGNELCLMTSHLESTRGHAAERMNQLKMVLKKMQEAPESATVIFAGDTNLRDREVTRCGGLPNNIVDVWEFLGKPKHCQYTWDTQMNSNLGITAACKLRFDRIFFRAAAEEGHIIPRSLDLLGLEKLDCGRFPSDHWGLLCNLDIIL
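System – recombinant human TDP2 · Quantity – TDP2 enzyme at 120 nM final · Doses – single concentration, 12.8 µM nominal, with 1% DMSO · Incubation – 2 h at 37 °C · Measured by – epi absorbance of p-nitrophenol freed from T5PNP by hydrolysis · Read-out – % inhibition relative to enzyme-containing and enzyme-free wells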
PRMT1 inh conf: confirmation of human PRMT1 inhibitors; shares compounds with PRMT1 FP inh; recombinant His-PRMT1, activity-based probe fluorescence polarization; inhibition, % at 2.79 µM; actives 42% (n = 3,300);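 active = mean inhibition across replicates above the hit cutoff derived for the earlier primary screen, cut at about 22% in these data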
Numbers without * were called inactive.

For Nc1cc(S(=O)(=O)N2CCOCC2)ccc1N1CCCCC1 the results were PAD4 inh 1.0, PRMT1 FP inh 16.6, E coli Lon inh -14.3 and TDP2 absorb 4.5.
`CC(=O)Nc1c(Br)cc2c(c1Br)C(=O)c1ccccc1-2` gave PRMT1 FP inh 2.1, E coli Lon inh -10.5 and TDP2 absorb 2.8.
O=c1cc(-c2ccc(O)cc2)oc2c(O)c(O)c(O)c(O)c12 was read as PAD4 inh -5.3, GSTO1 inh 26.5, PRMT1 FP inh 52.1*, E coli Lon inh -13.0, TDP2 absorb 3.7 and PRMT1 inh conf 15.6.
Screening O=C1CCCC2=C1C(c1ccc(Br)cc1)c1c([nH]c(=S)[nH]c1=O)N2 (centres undefined) returned PAD4 inh -9.3, GSTO1 inh -2.2, PRMT1 FP inh 48.9*, E coli Lon inh 4.0, TDP2 absorb 7.0 and PRMT1 inh conf 37.9*.
For Cc1ccc(CN(Cc2ccccc2)C(=S)NCC(=O)NCc2cccnc2)o1 the results were PAD4 inh -6.7, GSTO1 inh 1.8, PRMT1 FP inh 32.6*, E coli Lon inh 2.1, TDP2 absorb -23.9 and PRMT1 inh conf 2.6.
Screening CCN(C(=O)CN1CCCc2cc(C)ccc21)c1c(N)n(Cc2ccccc2)c(=O)[nH]c1=O returned PRMT1 FP inh 29.9*, E coli Lon inh -18.7, TDP2 absorb -5.0 and PRMT1 inh conf 12.3.
COc1cc(NC(C)=O)c2ncccc2c1NC(C)=O was read as PAD4 inh -1.6, GSTO1 inh -5.8, PRMT1 FP inh -1.3, E coli Lon inh 0.1 and TDP2 absorb -8.6.
Screening CC(C)OC(=O)c1cc2c(ccn2C)n1CC(=O)N(Cc1ccccc1)c1ccc(F)cc1 returned PAD4 inh -1.5, GSTO1 inh 5.8, PRMT1 FP inh 25.0*, E coli Lon inh 11.6, TDP2 absorb -8.6 and PRMT1 inh conf 4.9.
Screening Cc1ccc(NC(=O)CSc2nc(O)c(Cc3ccccc3)c(=O)n2-c2ccccc2)cc1 returned PAD4 inh -0.3, GSTO1 inh 1.4, PRMT1 FP inh 32.7*, E coli Lon inh -0.8, TDP2 absorb -4.9 and PRMT1 inh conf 28.9*.
CC(C)c1csc(CN2CCC(C(=O)Nc3cccc(-c4ccco4)c3)CC2)n1 was read as PRMT1 FP inh 27.1*, E coli Lon inh -102.2, TDP2 absorb -8.3 and PRMT1 inh conf -0.6.
For O=C1C=CC(=O)N1N(c1ccccc1)c1ccccc1 the results were PAD4 inh 4.6, GSTO1 inh 2.0, PRMT1 FP inh 50.0*, E coli Lon inh 8.2, TDP2 absorb 2.9 and PRMT1 inh conf 96.2*.
`CCOC(=O)CSC1=C(C#N)C(=O)NC(c2ccc(OC)c(OC)c2)S1` (centres undefined) gave PAD4 inh -2.8, GSTO1 inh -1.7, PRMT1 FP inh 1.6, E coli Lon inh -5.8 and TDP2 absorb 12.0.
For CCc1c(O)nc(SCC(=O)Nc2ccccc2C)n(-c2ccc(C)cc2)c1=O the results were PAD4 inh -2.1, GSTO1 inh 17.3, PRMT1 FP inh 29.6*, E coli Lon inh -15.8, TDP2 absorb -3.2 and PRMT1 inh conf 12.9.
`CC[n+]1c(/C=C/Nc2ccccc2)sc2ccccc21` gave PAD4 inh -48.4, GSTO1 inh -17.2, PRMT1 FP inh 18.4, E coli Lon inh -1.5 and TDP2 absorb 5.4.
COC(=O)c1ccc2nc(-c3ccccc3)c(Cc3ccsc3)n2c1 was read as PRMT1 FP inh 3.4, E coli Lon inh -10.1 and TDP2 absorb -1.9.
CCn1c(SCC(=O)Nc2cc(C)ccc2C)nc2c(c1=O)SC(C)C2 (centres undefined) was read as PAD4 inh -3.6, GSTO1 inh 5.0, PRMT1 FP inh -0.3, E coli Lon inh -1.8 and TDP2 absorb 10.6.
O=C(N/N=C\C=C\c1ccc([N+](=O)[O-])o1)c1cccs1 was read as PRMT1 FP inh 31.1*, E coli Lon inh -9.4, TDP2 absorb -15.7 and PRMT1 inh conf 5.5.
Screening COC(=O)[C@]12C[C@H](CC(=O)NCCCCc3ccccc3)C(=O)N(CCC3=CCCCC3)C1=C[C@H](COCc1ccccc1)O[C@@H]2C returned PRMT1 FP inh -1.6 and TDP2 absorb -2.8.
`Cc1c(O)nc(SCC(=O)Nc2cccc(C(F)(F)F)c2)n(-c2ccccc2)c1=O` gave PRMT1 FP inh 94.8*, E coli Lon inh 2.6, TDP2 absorb -15.1 and PRMT1 inh conf 75.1*.
Screening CC[n+]1c(/C=C(/C)SC)sc2ccccc21 returned PAD4 inh -1.7, GSTO1 inh 7.0, PRMT1 FP inh 96.3*, E coli Lon inh 1.8, TDP2 absorb -3.6 and PRMT1 inh conf 24.0*.
O=C(NCCc1ccccc1)OCc1cn(Cc2ccc(Cl)cc2)nn1 was read as PRMT1 FP inh 2.2 and TDP2 absorb -0.6.
Screening O=c1cc(-c2ccco2)oc2c1ccc1ccccc12 returned PAD4 inh -5.8, GSTO1 inh 4.4, PRMT1 FP inh -2.9, E coli Lon inh -5.5 and TDP2 absorb 13.8.
For CCOc1ccc(/C=C2/SC(=S)N(C(C(=O)O)c3ccccc3)C2=O)cc1OCC (centres undefined) the results were PRMT1 FP inh -0.1, E coli Lon inh -8.1 and TDP2 absorb 12.2.
`O=C(Nc1cccc2ccccc12)c1csc([C@@H]2O[C@H](CO)[C@@H](O)[C@H]2O)n1` gave PRMT1 FP inh 2.5, E coli Lon inh 3.9 and TDP2 absorb 13.6.
Screening CCN(CC)c1ccc(NC(=O)c2ccccc2)cc1S(=O)(=O)Nc1ccccc1OC returned PAD4 inh 1.8, GSTO1 inh 4.5, PRMT1 FP inh 26.6*, E coli Lon inh 3.4, TDP2 absorb -6.6 and PRMT1 inh conf 10.1.
Screening O=C(NCC(F)(F)F)c1ccc(S(=O)(=O)N2CCN(C(=O)C3CCCO3)CC2)cc1 (centres undefined) returned PAD4 inh -1.0, PRMT1 FP inh 70.5*, E coli Lon inh -6.7, TDP2 absorb 5.1 and PRMT1 inh conf 0.8.
Cc1ccc(S(=O)(=O)NCC23C=CC(O2)C2C(=O)N(c4ccccc4)C(=O)C23)cc1 (centres undefined) was read as PAD4 inh 3.1, GSTO1 inh 6.1, PRMT1 FP inh 80.9*, E coli Lon inh -13.2, TDP2 absorb 9.8 and PRMT1 inh conf 11.0.
For O=C(O)/C=C\C(=O)Nc1cc(O)ccc1[N+](=O)[O-] the results were PAD4 inh 4.1, GSTO1 inh 4.1, PRMT1 FP inh 1.2, E coli Lon inh 0.8 and TDP2 absorb -12.7.
Screening COc1ccc(S(=O)(=O)N2CCN(CC(O)COc3ccc(CC#N)cc3)CC2)cc1OC (centres undefined) returned PAD4 inh 0.8, GSTO1 inh -3.0, PRMT1 FP inh 1.6, E coli Lon inh 7.5 and TDP2 absorb 0.0.

Screening results as filed in PubChem BioAssay.
